# Bioassay records from PubChem BioAssay.
# KCNK9 block = blocks the human KCNK9 two-pore domain potassium channel; 1.2% of 310,000 active; B-score at 10 µM; Q9NPC2; AID 488922; HEK293 KCNK9, FluxOR thallium flux fluorescence; hits give low values;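 active = ratio B-score over 3 SD below the library mean, with starting fluorescence within 5 SD of its mean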;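 note: negative B-score means less thallium flux so channel inhibition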
# KCNK3 block = human KCNK3 channel inhibition, primary screen; O14649; CHO-KCNK3 thallium flux, FluxOR fluorescence; hits give low values; 0.84% of 340,000 active; AID 602410; B-score at 10 µM;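 active = B-score under library mean minus 4 SD, starting fluorescence ratio at most library mean plus 5 SD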;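 note: more negative B-score means stronger inhibition of thallium flux through KCNK3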
# KCNQ1 inh = blocks the human KCNQ1 potassium channel. P51787. CHO-K1 KCNQ1, FluxOR thallium flux fluorescence; hits give high values. B-score at 10 µM. 1.3% of 310,000 active. AID 2642;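 active = compounds whose thallium flux B-score, printed positive for inhibition, exceeds three library SD while starting fluorescence stays within three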;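 note: channel opened by potassium depolarization with thallium stimulus after 20 min compound exposure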
# KCNQ1 pot = human KCNQ1 channel potentiation or activation. P51787. CHO-K1 KCNQ1, thallium flux FluxOR fluorescence; hits give high values. B-score at 10 µM. 0.35% of 310,000 active;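 active = fluorescence ratio B-score, a plate-corrected score, at least three library SD, with initial intensity B-score within 5 SD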
#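 Schedule – 37 °C overnight plating, 90-min dark dye load, 20-min compound pretreatment · System – stable KCNQ1 CHO-K1 line · Probe or stimulus – thallium- and potassium-containing depolarizing buffer · Measured by – kinetic FluxOR fluorescence, 10 s baseline plus 110 s post-stimulus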
# Kir21 block = inhibitors of mouse Kir2.1 inward-rectifier potassium channel | B-score at 10 µM | 0.85% of 310,000 active | HEK293-Kir2.1, FluxOR thallium flux fluorescence; hits give low values | AID 1672;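 active = fluorescence ratio B-score at or below minus 3 SD of library scores, with starting-brightness B-score within 2 SD, cut at about -4.2 in these data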;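 note: channel flux triggered by added potassium and thallium sulfate stimulus; B-score of peak minus minimum fluorescence over baseline after thallium stimulus; more negative B-score means stronger Kir2.1 block with less thallium influx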
# Target sequence (P35561 whole entry, looked up): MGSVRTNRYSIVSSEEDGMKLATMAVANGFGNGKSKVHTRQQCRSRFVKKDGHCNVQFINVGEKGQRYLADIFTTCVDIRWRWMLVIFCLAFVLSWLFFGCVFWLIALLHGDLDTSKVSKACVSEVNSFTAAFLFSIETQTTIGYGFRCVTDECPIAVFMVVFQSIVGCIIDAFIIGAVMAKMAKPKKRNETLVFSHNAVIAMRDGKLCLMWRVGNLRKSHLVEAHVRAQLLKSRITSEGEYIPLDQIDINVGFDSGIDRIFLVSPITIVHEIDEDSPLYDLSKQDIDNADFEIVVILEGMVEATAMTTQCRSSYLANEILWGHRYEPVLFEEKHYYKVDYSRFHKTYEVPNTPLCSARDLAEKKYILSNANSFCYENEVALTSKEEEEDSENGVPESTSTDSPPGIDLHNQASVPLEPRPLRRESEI
# hERG protect = hERG (human) protection from proarrhythmic block | Q12809 | CHO-hERG, FluxOR thallium flux, dofetilide IC70 present | activation (rescue from dofetilide block), less the hit threshold, % at 10 µM | 0.51% of 310,000 active | AID 1511;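 active = activation above the mean of controls blocked by dofetilide plus 5 SD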;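 note: thallium influx through hERG after potassium depolarization seen as dye fluorescence rise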
# KCNK3 confirm = human KCNK3 channel inhibition, confirmation assay | shares compounds with KCNK3 block | CHO-KCNK3 thallium flux, FluxOR fluorescence; 0% buffer, 100% carvedilol maximal block | ratio percent of control, % at 10 µM | 99% of 2,400 active | AID 651638;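 active = ratio percent of control, averaged over triplicates, above buffer control mean plus 5 SD, cut at about 64% in these data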;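 note: ratio is the fluorescence rise from min to max over baseline after thallium stimulus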
# KCNK3 noninduced = activity in cells without induced KCNK3 expression; shares compounds with KCNK3 block; non-induced KCNK3 parental cells, FluxOR thallium flux; hits give low values; thallium flux ratio (lower = more inhibition) at 10 µM; 40% of 2,400 active;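 active = thallium flux ratio, averaged over three wells, more than 5 SD below the buffer control mean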;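 note: host cells are CHO cells without KCNK3 induction; ratio is peak minus trough fluorescence over baseline then normalized to buffer controls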
# * hit, by the source's call; i = inactive; / = no result given. The list is not random: actives were taken first. Their share in the collection is about 3.7%.
SMILES,KCNK9 block,KCNK3 block,KCNQ1 inh,KCNQ1 pot,Kir21 block,hERG protect,KCNK3 confirm,KCNK3 noninduced
O=C(COC(=O)c1nc(Cl)c(Cl)c(Cl)c1Cl)NCc1ccccc1,/,i,/,/,/,/,/,/
O=C(CCOc1cccc(Br)c1)Nc1ccc(F)c(S(=O)(=O)N2CCOCC2)c1,/,-12*,/,/,/,/,97*,i
CCCOC(=O)c1ccc(NC(=O)CSC2=Nc3ccccc3C3CC=NN23)cc1 (stereo not drawn),-7*,-9*,i,i,-0.85,-12,110*,i
O=c1ccc(-c2ccc(S(=O)(=O)Nc3cccc([N+](=O)[O-])c3)s2)n[nH]1,i,i,i,i,0.12,-5,/,/
O=C(N/N=C/c1c[nH]c2ccc(Br)cc12)c1ccn(Cc2ccc(Cl)cc2Cl)n1,-7.2*,-9.8*,i,i,0.57,-12,79*,i
O=C(/C=C/c1ccc(N2CCCCC2)c([N+](=O)[O-])c1)c1ccc(O)cc1,-7.8*,-11*,i,i,1.5,-9,123*,i
CCCCCCNCc1ccc(Br)cc1,i,-9.7*,i,i,-1.4,-6,77*,i
Cc1ccc(NC(=O)c2cccc3c2-c2ccccc2C3=O)cc1C,i,-9.3*,i,i,-1.7,-11,108*,i
COc1ccccc1-c1cc(C(=O)N/N=C/c2cccs2)c2ccccc2n1,i,-9.4*,i,i,-0.4,-7,109*,i
COc1ccc(Cn2nnnc2C(CC(C)C)N2CCN(c3ccccc3)CC2)cc1 (stereo not drawn),i,-9*,i,i,1.5,-11,100*,i
O=C(Oc1cc(-c2ccccc2)no1)c1ccc(F)cc1,i,i,i,i,1.6,-8,/,/
Oc1ccc(N2CCN(c3ncnc4sc(-c5ccccc5)cc34)CC2)cc1,i,i,i,i,0.41,-6,/,/
Cc1ccc(OCCn2cc(C#N)c3ccccc32)cc1,i,-9.5*,i,i,1.1,-6,101*,0.15*
CSc1ccc(Cl)c(C(=O)OCC(=O)N2CCN(c3ccccc3)CC2)c1,/,i,/,/,/,/,/,/
COc1cccc(O)c1CN1CCC(C(=O)Nc2ccc(-c3cccc(C)c3)cc2)CC1,i,-11*,6*,i,0.73,-22,125*,i
COc1ccc(NC(=S)N(Cc2cccnc2)Cc2ccco2)cc1,i,i,i,i,0.9,-17,/,/
CCOC(=O)C1CCN(C(=O)C2CCC(=O)N(CC3CCCCC3)C2)CC1 (stereo not drawn),i,i,i,i,0.05,-9,/,/
COc1ccc(N=Cc2c(O)c3ccccc3n2C(C)=O)cc1,i,-13*,i,i,-4.7,-17,143*,0.098*
CCc1cc(CNC(=O)c2cc(COc3ccc(C)nc3)on2)on1,i,-9.4*,i,i,1.1,-6,0,i
O=C(COC(=O)c1ccc(Cl)nc1)Nc1cccnc1Cl,i,i,i,i,0.73,-3,/,/
Cc1cc(OCC(=O)OC(C)C(=O)Nc2ccc(N3CCOCC3)cc2)ccc1Cl (stereo not drawn),/,i,/,/,/,/,/,/
CCCN(CCC)CCOc1cc(C)ccc1C(C)C,i,i,i,i,0.22,-6,/,/
CSc1ccccc1C(=O)Nc1ccc(C)c(C)c1,i,-8.9*,i,i,1.5,-5,87*,i
COc1ccc2c(c1)c(CC(=O)NCc1cc([N+](=O)[O-])ccc1O)c(C)n2C(=O)c1ccc(Cl)cc1,i,-13*,11*,i,-0.17,-23,135*,0.11*
O=C(CSc1ccccc1)N1CCc2ccccc21,i,i,i,i,0.62,-7,/,/
SMILES,KCNK9 block,KCNK3 block,KCNQ1 inh,KCNQ1 pot,Kir21 block,hERG protect,KCNK3 confirm,KCNK3 noninduced
O=C(Nc1ccccc1N1CCOCC1)c1cc2c(s1)CCCCC2,i,-10*,i,i,0.4,-5,118*,i
c1ccc(-n2cnnc2SCc2cn3ccsc3n2)cc1,i,i,i,i,-0.09,-8,/,/
Cc1onc(-c2ccccc2)c1C(=O)Nc1sc2c(c1C#N)CCC2,i,i,i,i,1.6,-12,/,/
NC(=O)C1CCN(Cc2cccc(OCc3ccccc3)c2)CC1,i,i,i,i,-0.37,0,/,/
C(=N\N(c1ccccc1)c1ccccc1)/c1ccccn1,i,-9.9*,i,i,-0.62,-7,133*,0.12*
COC(=O)COc1ccc(S(=O)(=O)Nc2ccc3c(c2)OCO3)cc1Cl,i,-9.7*,i,i,-1.2,-18,98*,i
S=C(Nc1ccccc1)N1CCc2ccccc21,i,i,i,i,1,-10,/,/
Cc1ccc(NS(=O)(=O)c2ccc(-c3cnc(C4CC4)o3)cc2)c(C)c1,i,-10*,i,i,0.68,-6,132*,0.14*
O=C(Nc1ccccc1N1CCOCC1)c1cccc(NS(=O)(=O)c2ccc(F)c(F)c2)c1,i,-8.7*,i,i,-1.2,-10,94*,0.16*
CCc1ccc(C2CC(=O)N3CN(c4ccccc4)CSC3=C2C#N)cc1 (stereo not drawn),i,i,i,i,-0.36,-2,/,/
CCOc1ccccc1C(=O)NCCCCNC(=O)c1ccccc1OCC,i,-9.8*,i,i,0.76,-13,94*,i
O=C(c1ccc(N2CCOCC2)c([N+](=O)[O-])c1)N1CCCC(C(F)(F)F)C1 (stereo not drawn),i,i,i,i,-0.41,-10,/,/
Cc1cc(C)cc(NC(=O)N2CCNC(=O)C2CC(=O)Nc2cc(Cl)ccc2Cl)c1 (stereo not drawn),i,i,i,i,0.71,-5,/,/
O=C(N/N=C/C1C(c2ccccc2)C1(Cl)Cl)c1cccc(Br)c1 (stereo not drawn),-7.4*,-13*,10*,i,1.6,-11,115*,i
COc1ccc(-c2csc(N(CC3CCCO3)C(=O)c3ccccc3)n2)cc1 (stereo not drawn),i,-8.9*,i,i,-0.33,-10,89*,i
Oc1c(Br)cc(/C=N/n2c(-c3ccccc3)n[nH]c2=S)c(Br)c1O,i,/,i,i,0.34,-10,/,/
CC(CCc1ccccc1)NC(=O)CSc1ccccn1 (stereo not drawn),i,i,i,i,-3.1,-8,/,/
C(=NN=C1c2ccccc2-c2ccccc21)c1ccc2c(c1)OCO2,/,i,/,/,/,/,/,/
CCOc1ccccc1OCC(=O)OC(C)C(=O)Nc1ncc(Cl)cc1Cl (stereo not drawn),/,i,/,/,/,/,/,/
COC(=O)Cc1ccc(NC(=S)NNC(=O)c2ccccc2Br)cc1,i,i,i,i,1.2,-1,/,/
